The record followed here is article PMC5758876 (Nucleic Acids Research, 2017).

One assay deals with Δchp1. Description: Drug sensitivity serial dilution. In kind it is cell-based, fission yeast Schizosaccharomyces pombe. The settings on record: 0 and 6 mM HU, 10-fold serial dilution. In a few lines: (§1)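 Strains were grown overnight in YEA broth (3% glucose, 0.5% yeast extract, 75 mg/l adenine) to mid-log phase and adjusted to 1 × 10^7 cells/ml. Five ten-fold serial dilutions were made, and 3 μl of each was spotted onto plates with 0 or 6 mM HU.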

Another assay deals with Δclr3. Put plainly: Drug sensitivity serial dilution. In kind it is cell-based, fission yeast Schizosaccharomyces pombe. The following applies: 0 and 6 mM HU, 10-fold serial dilution; compared with Δrik1, Δcid12, Δchp1. In a few lines: (§2)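 Deletion strains were cultured overnight to mid-log phase in YEA broth (3% glucose, 0.5% yeast extract, 75 mg/l adenine) and set to 1 × 10^7 cells/ml. Each culture went through five ten-fold serial dilution steps, and 3 μl spots were placed on HU-containing plates to assess growth.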

The next assay has as its system Y41FΔago1. Description: Drug sensitivity serial dilution. In kind it is cell-based, fission yeast Schizosaccharomyces pombe. The settings on record: 0 and 6 mM HU, 10-fold serial dilution. In a few lines:
as §1

Another assay deals with Δswi6. Description: Drug sensitivity serial dilution. The assay is classed as cell-based, fission yeast Schizosaccharomyces pombe. The settings on record: 0 and 6 mM HU, 10-fold serial dilution; compared with Δrik1, Δcid12, Δchp1. In a few lines: as §2
The subject of a further assay is Δrik1. Description: Drug sensitivity serial dilution. The assay is classed as cell-based, fission yeast Schizosaccharomyces pombe. The settings on record: 0 and 6 mM HU, 10-fold serial dilution. The method in brief:
as §2

In a further assay the test system is Δcid12. Put plainly: Drug sensitivity serial dilution. The assay is classed as cell-based, fission yeast Schizosaccharomyces pombe. The settings on record: 0 and 6 mM HU, 10-fold serial dilution. In a few lines: as §2
For the next assay, the system named is Y41FΔchp1. Description: Drug sensitivity serial dilution. The assay is classed as cell-based, fission yeast Schizosaccharomyces pombe. The settings on record: 0 and 6 mM HU, 10-fold serial dilution. The method in brief: as §1
A further assay relates to GFP-tagged Chp1. Put plainly: Peptide pull-down from Chp1GFP whole cell extracts. The assay is classed as binding, fission yeast Schizosaccharomyces pombe. The settings on record: western blot, n=3. (Immunoblotting shows a protein as a band on a membrane.)
The target of assay [1] is biotinylated histone H3 N-terminal peptide harbouring a phosphorylated Y41. Put plainly: pull-down.

Turning to `NC(=O)NO` [HU, hydroxyurea], the “HU sensitivity (in words)” value in the assay with Δchp1 is on record as “HU hypersensitivity”; with Δclr3, “milder or no hypersensitivity”; in the assay on Δswi6, “milder or no hypersensitivity”; in the assay on Δrik1, “HU hypersensitivity”; in the assay with Δcid12 it was “HU hypersensitivity”. Moreover, the “HU sensitivity of double mutant relative to Δago1 (in words)” value with Y41FΔago1 is “strongly suppressed HU hypersensitivity”. The “HU sensitivity of double mutant relative to Δchp1 (in words)” value in the assay on Y41FΔchp1 is “strongly suppressed HU hypersensitivity”.

On to “AAPATGGVKKPH RY(p)RPGTVALR EIRRYQKSTE [Y41p]”, for which the “Chp1-GFP association, phosphorylated versus unmodified (Y41F) peptide (in words)” value in the assay with GFP-tagged Chp1 was “This observation was confirmed”.

B1: Chp1, endogenous (natural protein)
chain: MVSVKPLPDIDSNEGETDADVYEVEDILADRVNKNGINEYYIKWAGYDWYDNTWEPEQNLFGAEKVLKKWKKRKKLIAKGLLEPFDAEDNEAKKMKREKEILRQQRQKRKSELTQLSQKVKEKFKKMRKKPARRIVTIANDEEEEDDQTMDEDAFERKSMQGELKERNLTDKTSTLSTSFGETSPDVNPFYLSEWPTVTDSILLSKSLSSDAIPLKNGEIKSTMLMPSDSDNSVPGIQNSNNLENTGAFVENANSPQSNTPLSTFRHSSPLSLSPVITSDNDVANSLFFSNSTPLPSSLKIKKEAPKLETHTILVSDNSGSLTKQDILSYFAFIKGNIEVFFLKSPKKDKVCNMAYIQFDSIEQAKLAYDKGHPSWHVTLVKGKISTDMEECKVSKSILKTTPSKKANARSVSFTQTTTDTLSESEKFASNVDLDENFDFNVNVTNEDAKQLKKSVIGSSWTTVNNDWNSVSKSDQTFENDGASKVVPAGNITLNSDNSLHHSISESEDLSSASTLSDYFRFVLRVGKSLYYAGELSFDISKLKAETEHQQLLRSLVSCKQVDVLRFVTSQYLEVFGTCLTKVLSGSLCIRSDVDMTHFKNILNRGNGAGIVLGSNYTLLLFTEDNNALMNLYDCQGQSNSPFWMVIFEPLESILVEWSAKNLRPKKPYHKSQSYLSYLLQLGHIDLHKIGAFQATQILIVSKQPSPEAEELEDTFREAAIPTFRGLEIPESLFLSQNVFVFLNVSLEDDFDQLQFLTLAKRKSCKFFLFGLSLPLKSPNDSHVGTDFKKNNEPLDKLTYSQYLRPMFPKGGVVSVTLSALIKTPRLLELISPFLEIKKDSWILILPPSIVDMVKSYFVTNNPDKSLLEIQNLLNTLQRYLTNPALKNVTLYQDWDIVIDDSADVSLASTLQLYQKKNYDKYRRFVLIHELKNELTPVNGLDIVDYDEFKETFMRAIGLK
B1 had a fold change against the unmodified (Y41F) peptide in [1] of 2.62 fold.
